Laboratory results published in ChEMBL document CHEMBL3259640 (J Med Chem, 2014).
Converted amounts (≈) assume the structure as drawn. The source made the active and inactive calls. The calls are words filed in the database; no cut-off is given here.

Experiments:
[1] = target: Platelet-derived growth factor receptor beta (Homo sapiens, UniProt P09619); experiment: Inhibition of PDGFR-beta (unknown origin) assessed as [33P] incorporation in substrate by TopCount microplate scintillation counting analysis
MDA-MB-468 [2] = experiment: Induction of mitotic abnormalities in human MDA-MB-468 cells assessed as proportion of cells displaying chromosomal misalignment at 1000 nM after 48 hrs by immunofluorescent staining based microscopy (reference value: 21.4%); format: functional
U-937 = experiment: Growth inhibition of human U937 cells; format: functional
[3] = target: Phosphatidylinositol 4,5-bisphosphate 3-kinase catalytic subunit beta isoform (Homo sapiens, UniProt P42338); experiment: Inhibition of PI3K beta (unknown origin) assessed as [33P] incorporation in substrate by TopCount microplate scintillation counting analysis
[4] = Solubility of the compound in phosphate buffered saline containing 1% DMSO at pH 7.4 after 2 hrs by HPLC analysis; format: physicochemical
[5] = target: Insulin-like growth factor 1 receptor (Homo sapiens, UniProt P08069); experiment: Inhibition of IGF-1R (unknown origin) assessed as [33P] incorporation in substrate by TopCount microplate scintillation counting analysis
[6] = Growth inhibition of human RPTEC cells; format: cell-based
[7] = target: Mast/stem cell growth factor receptor Kit (Homo sapiens, UniProt P10721); experiment: Inhibition of Kit (unknown origin) assessed as [33P] incorporation in substrate by TopCount microplate scintillation counting analysis
MDA-MB-468 [8] = experiment: Antiproliferative activity against human MDA-MB-468 cells assessed as cell viability after 96 hrs by CellTiter96 assay; format: functional, cell-based; details: MDA-MB-468, 96 h
Mus musculus = experiment: Toxicity in BALB/c nu/nu mouse xenografted with human MDA-MB-231 cells assessed as body weight loss at 20 mg/kg, iv qd for 28 days; format: organism-based; parameters: dose 20 mg/kg, route intravenous; details: in vivo, 672 h
Method in brief: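 Female BALB/c nu/nu mice, 5–8 weeks old, implanted subcutaneously in the right flank with 1 × 10⁷ MDA-MB-231 cells in matrigel. Treatment began at about 100 mm³ tumor volume; 5 mice per group. Dosing for 28 days: IV 20 mg/kg once daily or PO 150 mg/kg twice daily, in 5% DMSO/10% Cremophor in H₂O; vehicle controls included. Body weight and tumor size (caliper) recorded every 2 days.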

MDA-MB-231 = experiment: Growth inhibition of human MDA-MB-231 cells; format: functional
[9] = target: Cyclin-dependent kinase 1/cyclin B1 (Homo sapiens, UniProt P06493); experiment: Inhibition of Cdk1/cyclin B (unknown origin) assessed as [33P] incorporation in substrate by TopCount microplate scintillation counting analysis; format: protein-complex assay
[10] = Half life in rat liver microsomes at 1 uM by LC-MS/MS analysis; format: ADME
[11] = Growth inhibition of human Hep3B cells; format: functional, Hep 3B2
Aurora kinase A = Aurora kinase A (Homo sapiens, UniProt O14965); experiment: Inhibition of aurora A (unknown origin) assessed as [33P] incorporation in substrate by TopCount microplate scintillation counting analysis
HepG2 = experiment: Growth inhibition of human HepG2 cells; format: functional
Aurora kinase B = Aurora kinase B (Homo sapiens, UniProt Q96GD4); experiment: Inhibition of aurora B (unknown origin) assessed as [33P] incorporation in substrate by TopCount microplate scintillation counting analysis
MDA-MB-468 [12] = experiment: Induction of mitotic abnormalities in human MDA-MB-468 cells assessed as proportion of cells displaying multipolar spindles at 1000 nM after 48 hrs by immunofluorescent staining based microscopy (reference value: […]); format: functional
[13] = AUC in Sprague-Dawley rat at 2 mg/kg, iv compound formulated with 5% DMSO, 10% cremophor and 85% water by LC-MS/MS analysis; format: ADME, organism-based; parameters: dose 2 mg/kg, route intravenous; details: plasma
[14] = Growth inhibition of human HuH7 cells; format: functional; details: Huh-7
[15] = target: Serine/threonine-protein kinase Chk2 (Homo sapiens, UniProt O96017); experiment: Inhibition of CHK2 (unknown origin) assessed as [33P] incorporation in substrate by TopCount microplate scintillation counting analysis
HeLa [16] = experiment: Induction of apoptosis in human HeLa cells assessed as reduction in XIAP protein expression at 1 uM after 24 to 48 hrs by western blot analysis; format: functional, cell-based
Method in brief: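 HeLa cells given 1.0 μM compound, DMSO, or paclitaxel 100 nM for 24 and 48 h. Lysates made in SDS sample buffer, run on SDS-PAGE and transferred to PVDF. Blots probed for cleaved caspase-3, cleaved PARP, Bcl-2, Mcl-1 and XIAP, with actin as loading control, and detected by HRP-linked ECL.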

K562 = experiment: Growth inhibition of human K562 cells; format: functional
HeLa [17] = experiment: Antiproliferative activity against human HeLa cells assessed as cell viability after 96 hrs by CellTiter96 assay; format: functional, cell-based
[18] = target: T1, Kinetochore protein NDC80 homolog (Homo sapiens) (UniProt O14777); experiment: Inhibition of Hec1/Nek2 interaction in human K562 cells assessed as induction of Nek2 degradation after 24 hrs by western blot analysis; format: cell-based
T1 sequence (whole entry): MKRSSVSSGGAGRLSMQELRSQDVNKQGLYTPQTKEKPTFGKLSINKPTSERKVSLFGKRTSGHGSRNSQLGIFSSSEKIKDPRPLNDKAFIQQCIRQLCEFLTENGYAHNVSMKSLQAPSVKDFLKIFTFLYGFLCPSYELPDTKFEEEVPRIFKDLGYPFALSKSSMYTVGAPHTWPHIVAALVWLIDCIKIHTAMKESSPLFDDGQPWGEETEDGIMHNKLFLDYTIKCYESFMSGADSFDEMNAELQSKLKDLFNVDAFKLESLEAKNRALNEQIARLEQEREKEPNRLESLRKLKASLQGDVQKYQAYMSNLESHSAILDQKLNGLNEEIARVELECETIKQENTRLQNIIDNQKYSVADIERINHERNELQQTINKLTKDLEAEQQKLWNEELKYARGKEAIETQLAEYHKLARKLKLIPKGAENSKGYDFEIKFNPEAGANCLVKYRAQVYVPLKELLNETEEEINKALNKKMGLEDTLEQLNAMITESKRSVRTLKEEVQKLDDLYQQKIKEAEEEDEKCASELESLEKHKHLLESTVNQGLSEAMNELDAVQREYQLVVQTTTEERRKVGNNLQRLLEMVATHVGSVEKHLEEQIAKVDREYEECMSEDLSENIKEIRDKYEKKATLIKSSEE
Method in brief: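 K562 cells exposed to DMSO or to 10, 100 or 1000 nM for 24 h. Nek2 and Hec1 detected by western blot in SDS sample buffer lysates, with actin as loading control and ECL detection.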

[19] = target: Serine/threonine-protein kinase B-raf (Homo sapiens, UniProt P15056); experiment: Inhibition of B-Raf (unknown origin) assessed as [33P] incorporation in substrate by TopCount microplate scintillation counting analysis
MDA-MB-468 [20] = experiment: Induction of mitotic abnormalities in human MDA-MB-468 cells assessed as proportion of cells displaying chromosomal misalignment at 100 nM after 48 hrs by immunofluorescent staining based microscopy (reference value: 21.4%); format: functional

Platelet-derived growth factor receptor beta, sequence (P09619 whole entry): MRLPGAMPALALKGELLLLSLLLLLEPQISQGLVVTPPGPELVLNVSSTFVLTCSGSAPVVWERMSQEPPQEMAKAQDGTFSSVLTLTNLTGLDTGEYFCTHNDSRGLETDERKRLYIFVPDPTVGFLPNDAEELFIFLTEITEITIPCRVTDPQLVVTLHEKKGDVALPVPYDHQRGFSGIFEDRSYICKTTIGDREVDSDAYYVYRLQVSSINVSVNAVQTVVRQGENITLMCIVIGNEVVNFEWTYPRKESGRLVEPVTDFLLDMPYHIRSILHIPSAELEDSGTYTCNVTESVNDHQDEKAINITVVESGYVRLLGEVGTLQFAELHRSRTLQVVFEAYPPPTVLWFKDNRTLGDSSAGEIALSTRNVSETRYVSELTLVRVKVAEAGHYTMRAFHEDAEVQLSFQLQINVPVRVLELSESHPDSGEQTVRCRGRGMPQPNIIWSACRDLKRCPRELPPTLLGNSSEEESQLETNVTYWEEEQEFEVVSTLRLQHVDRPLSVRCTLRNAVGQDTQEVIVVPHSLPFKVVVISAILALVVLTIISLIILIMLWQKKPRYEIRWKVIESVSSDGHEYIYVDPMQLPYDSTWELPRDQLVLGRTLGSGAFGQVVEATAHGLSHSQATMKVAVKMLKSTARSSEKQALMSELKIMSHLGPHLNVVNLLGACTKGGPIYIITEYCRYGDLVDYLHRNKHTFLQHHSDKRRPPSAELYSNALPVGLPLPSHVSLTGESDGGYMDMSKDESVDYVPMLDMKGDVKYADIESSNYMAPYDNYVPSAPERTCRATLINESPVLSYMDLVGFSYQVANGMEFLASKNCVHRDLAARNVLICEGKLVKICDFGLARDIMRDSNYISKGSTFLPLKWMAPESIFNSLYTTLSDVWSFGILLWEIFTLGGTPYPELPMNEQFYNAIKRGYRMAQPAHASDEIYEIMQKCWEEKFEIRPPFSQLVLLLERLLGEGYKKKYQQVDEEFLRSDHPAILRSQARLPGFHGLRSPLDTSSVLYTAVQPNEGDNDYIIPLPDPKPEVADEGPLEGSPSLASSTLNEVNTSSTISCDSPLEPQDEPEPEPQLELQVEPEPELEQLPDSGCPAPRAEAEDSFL
Aurora kinase A, sequence (O14965 whole entry): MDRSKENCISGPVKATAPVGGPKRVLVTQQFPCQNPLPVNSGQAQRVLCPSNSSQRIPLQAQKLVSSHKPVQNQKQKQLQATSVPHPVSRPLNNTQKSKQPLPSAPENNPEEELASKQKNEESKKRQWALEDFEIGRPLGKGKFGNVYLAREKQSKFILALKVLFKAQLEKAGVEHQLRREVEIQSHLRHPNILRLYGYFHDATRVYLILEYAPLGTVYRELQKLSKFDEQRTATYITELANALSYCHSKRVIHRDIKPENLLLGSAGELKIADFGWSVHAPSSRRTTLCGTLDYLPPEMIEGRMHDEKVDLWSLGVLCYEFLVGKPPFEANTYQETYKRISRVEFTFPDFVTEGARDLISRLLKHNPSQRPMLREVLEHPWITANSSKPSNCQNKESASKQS
Cyclin-dependent kinase 1/cyclin B1, sequence (P06493 whole entry): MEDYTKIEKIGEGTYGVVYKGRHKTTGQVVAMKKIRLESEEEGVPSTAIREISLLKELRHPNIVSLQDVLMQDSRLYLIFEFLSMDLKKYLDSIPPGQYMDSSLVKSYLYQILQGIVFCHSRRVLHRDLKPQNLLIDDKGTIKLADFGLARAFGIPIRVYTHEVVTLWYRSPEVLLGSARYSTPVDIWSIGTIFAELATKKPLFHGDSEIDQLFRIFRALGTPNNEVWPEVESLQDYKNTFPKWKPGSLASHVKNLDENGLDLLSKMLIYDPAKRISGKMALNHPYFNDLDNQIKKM
Cyclin-dependent kinase 1/cyclin B1, sequence (P14635 whole entry, further chain): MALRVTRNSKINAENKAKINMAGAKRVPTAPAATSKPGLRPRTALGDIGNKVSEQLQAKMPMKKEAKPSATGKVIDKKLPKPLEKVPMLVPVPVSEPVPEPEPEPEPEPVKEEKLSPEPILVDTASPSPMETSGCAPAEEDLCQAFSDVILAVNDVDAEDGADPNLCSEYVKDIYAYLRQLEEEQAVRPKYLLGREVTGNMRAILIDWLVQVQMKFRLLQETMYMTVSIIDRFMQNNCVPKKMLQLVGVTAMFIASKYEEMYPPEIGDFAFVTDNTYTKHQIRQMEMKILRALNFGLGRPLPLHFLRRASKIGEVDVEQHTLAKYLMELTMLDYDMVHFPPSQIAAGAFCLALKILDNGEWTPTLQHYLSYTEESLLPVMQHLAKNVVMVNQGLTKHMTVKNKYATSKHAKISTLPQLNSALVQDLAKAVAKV
Insulin-like growth factor 1 receptor, sequence (P08069 31-736 limits assumed): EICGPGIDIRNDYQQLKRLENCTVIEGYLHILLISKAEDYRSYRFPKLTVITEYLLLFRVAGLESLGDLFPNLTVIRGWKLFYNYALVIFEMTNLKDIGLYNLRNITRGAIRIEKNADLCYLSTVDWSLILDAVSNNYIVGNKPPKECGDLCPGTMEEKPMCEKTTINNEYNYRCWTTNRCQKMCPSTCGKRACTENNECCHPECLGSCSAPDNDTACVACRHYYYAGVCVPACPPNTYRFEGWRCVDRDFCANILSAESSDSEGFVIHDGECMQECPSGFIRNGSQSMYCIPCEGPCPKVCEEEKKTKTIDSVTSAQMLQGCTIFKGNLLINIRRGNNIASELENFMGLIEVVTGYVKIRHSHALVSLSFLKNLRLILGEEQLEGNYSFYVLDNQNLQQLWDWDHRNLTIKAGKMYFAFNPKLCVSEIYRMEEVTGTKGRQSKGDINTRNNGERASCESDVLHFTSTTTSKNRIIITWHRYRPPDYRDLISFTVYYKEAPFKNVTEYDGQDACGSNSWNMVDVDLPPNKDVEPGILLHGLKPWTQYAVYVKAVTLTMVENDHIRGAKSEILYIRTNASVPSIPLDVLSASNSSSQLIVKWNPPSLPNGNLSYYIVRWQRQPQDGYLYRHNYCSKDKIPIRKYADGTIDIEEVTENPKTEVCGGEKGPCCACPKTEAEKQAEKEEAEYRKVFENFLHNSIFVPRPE
Insulin-like growth factor 1 receptor, sequence (P08069 741-1367 limits assumed): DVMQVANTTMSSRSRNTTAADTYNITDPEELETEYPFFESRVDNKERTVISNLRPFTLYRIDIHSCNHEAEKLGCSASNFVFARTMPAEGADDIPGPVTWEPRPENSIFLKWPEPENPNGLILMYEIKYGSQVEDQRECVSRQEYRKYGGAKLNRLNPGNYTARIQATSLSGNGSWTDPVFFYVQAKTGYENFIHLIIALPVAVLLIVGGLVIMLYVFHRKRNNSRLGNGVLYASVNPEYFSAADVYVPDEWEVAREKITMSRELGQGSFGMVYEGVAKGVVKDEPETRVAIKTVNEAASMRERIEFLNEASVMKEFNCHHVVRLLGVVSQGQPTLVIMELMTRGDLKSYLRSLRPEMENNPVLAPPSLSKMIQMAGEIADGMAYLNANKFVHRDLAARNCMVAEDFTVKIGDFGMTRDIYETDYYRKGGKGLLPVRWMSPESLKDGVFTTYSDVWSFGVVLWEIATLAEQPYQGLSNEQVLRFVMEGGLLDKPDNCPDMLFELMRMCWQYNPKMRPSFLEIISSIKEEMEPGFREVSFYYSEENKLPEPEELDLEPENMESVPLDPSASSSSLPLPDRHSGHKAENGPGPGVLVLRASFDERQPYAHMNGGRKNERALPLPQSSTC
Serine/threonine-protein kinase B-raf, sequence (P15056 whole entry): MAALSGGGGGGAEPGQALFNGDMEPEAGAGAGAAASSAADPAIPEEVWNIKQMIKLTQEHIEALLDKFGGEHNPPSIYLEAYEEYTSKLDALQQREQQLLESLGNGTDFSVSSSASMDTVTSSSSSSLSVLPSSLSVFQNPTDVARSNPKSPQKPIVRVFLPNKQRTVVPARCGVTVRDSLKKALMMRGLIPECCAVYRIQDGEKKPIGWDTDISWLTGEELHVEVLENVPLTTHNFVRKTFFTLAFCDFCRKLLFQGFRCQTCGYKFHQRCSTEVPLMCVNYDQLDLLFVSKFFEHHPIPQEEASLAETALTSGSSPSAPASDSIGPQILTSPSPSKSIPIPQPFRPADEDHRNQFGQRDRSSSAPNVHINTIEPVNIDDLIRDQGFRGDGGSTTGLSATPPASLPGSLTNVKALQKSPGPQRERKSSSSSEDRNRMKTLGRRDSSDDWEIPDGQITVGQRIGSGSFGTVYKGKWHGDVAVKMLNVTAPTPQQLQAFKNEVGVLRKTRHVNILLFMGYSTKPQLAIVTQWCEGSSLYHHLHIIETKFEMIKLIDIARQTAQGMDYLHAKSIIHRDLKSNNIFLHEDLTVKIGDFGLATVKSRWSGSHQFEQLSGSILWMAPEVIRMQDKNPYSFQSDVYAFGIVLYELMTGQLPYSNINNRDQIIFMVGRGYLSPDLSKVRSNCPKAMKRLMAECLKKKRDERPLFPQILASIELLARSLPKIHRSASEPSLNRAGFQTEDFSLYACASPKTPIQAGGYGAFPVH
Serine/threonine-protein kinase Chk2, sequence (O96017 whole entry): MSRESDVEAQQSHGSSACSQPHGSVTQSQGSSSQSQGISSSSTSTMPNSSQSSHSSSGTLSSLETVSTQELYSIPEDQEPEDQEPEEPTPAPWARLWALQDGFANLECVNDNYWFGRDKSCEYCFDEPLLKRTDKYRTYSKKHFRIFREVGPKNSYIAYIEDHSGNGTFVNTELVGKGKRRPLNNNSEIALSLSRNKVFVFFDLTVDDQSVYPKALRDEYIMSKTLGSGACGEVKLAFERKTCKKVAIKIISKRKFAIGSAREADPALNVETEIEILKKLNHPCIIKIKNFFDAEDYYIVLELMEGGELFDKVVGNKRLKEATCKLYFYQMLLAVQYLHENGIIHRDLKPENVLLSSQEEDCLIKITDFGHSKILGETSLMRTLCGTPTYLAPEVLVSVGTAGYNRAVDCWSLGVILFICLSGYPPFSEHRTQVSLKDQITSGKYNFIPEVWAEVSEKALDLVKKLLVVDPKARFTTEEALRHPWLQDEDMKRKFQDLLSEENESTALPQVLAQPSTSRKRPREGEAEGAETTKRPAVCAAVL

COc1ccc(Oc2cc(C)c(-c3csc(NC(=O)c4ccnc(F)c4)n3)c(C)c2)cc1
IC50 [1]: > 10000 nM
Activity (MDA-MB-468 [2]): 20%
GI50 (U-937): 29.6 nM
IC50 [3]: > 10000 nM
solubility kinetic at 2 h [4]: 0.19 µM (≈ 0.0854 µg/mL)
IC50 [5]: > 10000 nM
GI50 [6]: > 9000 nM
IC50 [7]: > 10000 nM
IC50 (MDA-MB-468 [8]): 40 nM
Activity (Mus musculus): < 5%
GI50 (MDA-MB-231): 39.8 nM
IC50 [9]: > 10000 nM
half-life at 1 µM [10]: 5.67 h
GI50 [11]: 68.3 nM
IC50 (Aurora kinase A): > 10000 nM
GI50 (HepG2): 191 nM
IC50 (Aurora kinase B): > 10000 nM
Activity (MDA-MB-468 [12]): 46.7%
AUC [13]: 64.9 µM·h
GI50 [14]: 79.6 nM
IC50 [15]: > 10000 nM
inhibition (HeLa [16]): Active
GI50 (K562): 56.2 nM
IC50 (HeLa [17]): 42.7 nM
Activity [18]: Dose-dependent effect
IC50 [19]: > 10000 nM
Activity (MDA-MB-468 [20]): 21.8%
